The values that follow come from ChEMBL document CHEMBL1123312, “In the search for new anticancer drugs. 17. Linear and cyclic polyether analogues of N,N:N',N':N'',N''-tri-1,2-ethanediylphosphoric triamide and N,N:N',N':N'',N''-tri-1,2-ethanediylphosphorothioic triamide” (J Med Chem, 1986).

Where “and” joins values, the source holds several entries; their conditions need not be identical. Identical values can stand only once.

Data set [1] in a line: partition coefficient with the use of 1-octanol / water solvent system. It counts as physicochemical. A digest of the protocol:
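4 mL of 10 mM aqueous compound was stirred vigorously with 2 mL 1-octanol for 5 min at 25 °C. The aqueous layer was analysed by ³¹P NMR, and signal intensity (peak height × width at half-height) gave concentrations in each phase. P = [octanol]/[water].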

Data set [2] concerns Mus musculus. Kind of data set: Percentage increase in life span when the compound was administered intraperitoneally at dose of 20 mg/Kg in P388 leukemia in CDF1 mice was determined. It counts as functional. As to conditions: P388, ip. A digest of the protocol: (§1)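 CD2F1 male mice, 19–22 g, in groups of six, inoculated ip with 10⁶ P388 cells on day 0. Dosed ip once daily for 9 days from day 1, in saline, or for linear polyethers in aqueous 2% Tween 80. Deaths and survivors were recorded to 30 days, some to 60. T/C is mean survival, treated vs tumour-bearing control. %ILS = [(T−C)/C]×100. Average day-5 weight change was taken as toxicity.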

For data set [3], the system named is Mus musculus. Kind of data set: Percentage increase in life span when the compound was administered intraperitoneally at dose of 60 mg/Kg in P388 leukemia in CDF1 mice was determined. The data set is classed as functional. As to conditions: P388, ip. A digest of the protocol:
as §1

The test system of data set [4] is Mus musculus. Kind of data set: Anticancer activity against P388 leukemia in CD2F1 male mice by 60 mg/kg/day. The data set is classed as functional. A digest of the protocol:
as §1

Data set [5] has as its system Mus musculus. Kind of data set: Anticancer activity against P388 leukemia in CD2F1 male mice expressed as Average % weight change on day 5 as a measure of toxicity was reported at a dose of 60 mg/kg/day. The data set is classed as functional. A digest of the protocol:
as §1

The subject of data set [6] is Mus musculus. Description: Compound was evaluated for the anticancer activity against P388 leukemia in CD2F1 male mice at a dose of 60 mg/kg/after 30 days; 0/6. The data set is classed as functional. A digest of the protocol: as §1
The subject of data set [7] is Mus musculus. Description: Compound was evaluated for the anticancer activity against P388 leukemia in CD2F1 male mice at a dose of 20 mg/kg/after 30 days; 0/6. It counts as functional.
Data set [8] deals with Mus musculus. Kind of data set: Anticancer activity against P388 leukemia in CD2F1 male mice expressed as Average % weight change on day 5 as a measure of toxicity was reported at a dose of 20 mg/kg/day. The data set is classed as functional. A digest of the protocol:
as §1

Molecule `CCOCCOCCOP(=O)(N1CC1(C)C)N1CC1(C)C` (stereo unspecified) registered a Partition coefficient in data set [1] of 1.65. Besides, the ILS (as a rule, how much longer treated animals lived than controls) at 20 mg/kg with Mus musculus [2] was 28%. In the data set on Mus musculus [3], this molecule gave an ILS at 60 mg/kg of 88%. The T/C (in general, the result in the treated group divided by that in the control group, in per cent) in the data set on Mus musculus [4] was 188% and 88%. Moreover, the Weight change in the data set on Mus musculus [5] is recorded as 5.5%; in the data set on Mus musculus [8], 1.5%. The Survivors in the data set on Mus musculus [6] and in the data set on Mus musculus [7] was 0 each time.
In turn, `CCOCCOCCOP(=O)(N1CC1)N1CC1` returned a Partition coefficient in data set [1] of 1.25. The molecule also displayed an ILS at 20 mg/kg in the data set with Mus musculus [2] of 40%. The molecule also yielded an ILS at 60 mg/kg with Mus musculus [3] of 131%. In addition, the T/C in the data set on Mus musculus [4] is 231% and 131%. Besides, the Weight change amounted to 4.5% with Mus musculus [5] and 2.8% in the data set with Mus musculus [8]. The Survivors in the data set on Mus musculus [6] and in the data set with Mus musculus [7] was 0 each time.
As for `CCOCCOCCOP(=S)(N1CC1)N1CC1`, the Partition coefficient in data set [1] was determined as 2.4. This molecule also showed an ILS at 20 mg/kg in the data set with Mus musculus [2] of 24%. The same molecule yielded an ILS at 60 mg/kg in the data set on Mus musculus [3] of 77%. The T/C with Mus musculus [4] was 177% and 77%. In addition, the Weight change with Mus musculus [5] came out at 1.4%; in the data set on Mus musculus [8], 2.6%. Further, the Survivors in the data set with Mus musculus [6] and in the data set on Mus musculus [7] was 0 each time.
`CCOCCOCCOP(=S)(N1CC1(C)C)N1CC1(C)C` (stereo unspecified) came in with a Partition coefficient in data set [1] of 2.95. The ILS at 20 mg/kg in the data set on Mus musculus [2] amounted to 19%. For the same molecule, the ILS at 60 mg/kg in the data set on Mus musculus [3] turned out to be 42%. The values for the Weight change in the data set on Mus musculus [5] and with Mus musculus [8] were 1.4% and 1.6%, respectively. The Survivors in the data set on Mus musculus [6] and in the data set on Mus musculus [7] was 0 each time.
In data set [1], `O=P(N1CCOCCOCCOCCOCCOCC1)(N1CC1)N1CC1` came in with a Partition coefficient of 0.044. The ILS at 20 mg/kg with Mus musculus [2] amounted to 47%. The ILS at 60 mg/kg in the data set on Mus musculus [3] is 88%. Besides, the T/C in the data set with Mus musculus [4] is 188% and 88%. The Weight change with Mus musculus [5] turned out to be 0.5%; in the data set on Mus musculus [8], 7.6%. For the same molecule, the Survivors with Mus musculus [6] and in the data set with Mus musculus [7] was 0 in each case.
`S=P(N1CCOCCOCCOCCOCCOCC1)(N1CC1)N1CC1` displayed a Partition coefficient in data set [1] of 5.6. Moreover, in the data set with Mus musculus [2], the ILS at 20 mg/kg came out at 2%. This molecule also yielded an ILS at 60 mg/kg with Mus musculus [3] of 20%. Further, the Weight change with Mus musculus [5] worked out at 12.3%; in the data set on Mus musculus [8], 10.6%. Moreover, the Survivors with Mus musculus [6] and in the data set with Mus musculus [7] was 0 in each case.
